Data reported in ChEMBL document CHEMBL1135975, “Design, synthesis, and evaluation of new noncross-linking pyrrolobenzodiazepine dimers with efficient DNA binding ability and potent antitumor activity” (2002).
Where “and” joins values, the source holds several entries; their conditions need not be identical. Equal values may be shown once.

Columns and labels:
Tumor Cell line [1] = experiment: In-vitro cytotoxicity of Drug molar concentration causing 50% cell growth inhibition against Human tumor cell lines; type: functional
Summary of the method: (§1)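 Sixty human tumor cell lines covering nine cancer types. Continuous drug exposure for 48 h, with growth or viability read by sulforhodamine B protein assay. Dose-response curves were run at a minimum of five concentrations at 10-fold dilutions. GI50 (50% growth inhibition) and TGI (0% growth) were calculated relative to control and reported as log mean graph midpoints across all cell lines.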

Tumor Cell line [2] = experiment: In vitro cytotoxicity of drug concentration causing total cell growth inhibition; type: functional, Homo sapiens; conditions: read-out: Log TGI (converted); summary of the method: as §1
Ovarian carcinoma cell = experiment: Drug concentration causing 50% lethality against ovarian human cancer line; type: functional; conditions: read-out: Log LC50 (the source's name) (converted)
Summary of the method: (§2)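 Sixty-line human tumour panel screen: at least five concentrations at 10-fold dilutions, 48 h continuous exposure, growth read by sulforhodamine B protein stain. LC50 is the molar concentration giving 50% cell death (-50% growth) relative to control, as log LC50. Each cancer-type value is the average of 6-8 different cell lines.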

Bos taurus [3] = species: Bos taurus; experiment: Thermal denaturation measured for calf thymus DNA after incubation at 37 degree at 18 h.
Summary of the method: (§3)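 Calf thymus DNA (100 µM in phosphate) with ligand at 20 µM final, a 1:5 ligand/DNA molar ratio, added from concentrated MeOH solution. Buffer was 10 mM sodium phosphate with 1 mM EDTA, pH 7.00. Samples were incubated at 37 °C for 0 or 18 h, then heated at 1 °C/min over 40-90 °C with A260 monitored. Tm was taken from the d(A260)/dT maxima, and ∆Tm given relative to DNA alone.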

Homo sapiens = species: Homo sapiens; experiment: Drug concentration causing 50% lethality against human cancer line nonsmall-cell lung; type: functional; conditions: read-out: Log LC50 (the source's name) (converted); summary of the method: as §2
Melanoma cell = experiment: Drug concentration causing 50% lethality against human cancer line melanoma; type: functional; conditions: read-out: Log LC50 (the source's name) (converted); summary of the method: as §2
Prostatic carcinoma cell = experiment: Drug concentration causing 50% lethality against prostate human cancer line; type: functional; conditions: read-out: Log LC50 (the source's name) (converted); summary of the method: as §2
Bos taurus [4] = species: Bos taurus; experiment: Thermal denaturation measured for calf thymus DNA after incubation at 37 degree at 0h.; summary of the method: as §3
Renal cancer cell line = experiment: Drug concentration causing 50% lethality against renal human cancer line; type: functional; conditions: read-out: Log LC50 (the source's name) (converted); summary of the method: as §2
Tumor Cell line [5] = experiment: In vitro cytotoxicity of drug concentration causing 50% cell death; type: functional, Homo sapiens; conditions: read-out: Log LC50 (the source's name) (converted)
Summary of the method: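 Compound tested against sixty human tumour lines from nine cancer types, each line at at least five concentrations at 10-fold dilutions, 48 h continuous exposure, sulforhodamine B protein read-out. LC50 is the concentration causing 50% cell death (-50% growth) versus control. The value is the mean graph midpoint of log LC50 over all lines.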

[6] = test system: Panel leukemia (Carcinoma cell lines); experiment: Drug concentration causing 50% lethality against human cancer line leukemia; type: functional; conditions: read-out: Log LC50 (the source's name) (converted); summary of the method: as §2
Breast carcinoma cell = experiment: Drug concentration causing 50% lethality against breast human cancer line; type: functional; summary of the method: as §2
CNS carcinoma cell = experiment: Drug concentration causing 50% lethality against human cancer line of CNS; type: functional; summary of the method: as §2
Colon carcinoma cell = experiment: Drug concentration causing 50% lethality against human cancer line of colon; type: functional; summary of the method: as §2
[7] = Homo sapiens, Ovarian carcinoma cell
[8] = Homo sapiens, Renal cancer cell line

SMILES | GI50 (Tumor Cell line [1]; Homo sapiens, Tumor Cell line) | TGI (Tumor Cell line [2]; Homo sapiens, Tumor Cell line) | CC50 (Ovarian carcinoma cell; [7]) | ΔTm (Bos taurus [3]) | CC50 (Homo sapiens; Homo sapiens) | CC50 (Melanoma cell; Homo sapiens, Melanoma cell) | CC50 (Prostatic carcinoma cell) | ΔTm (Bos taurus [4]) | CC50 (Renal cancer cell line; [8]) | CC50 (Tumor Cell line [5]; Homo sapiens, Tumor Cell line) | CC50 [6] | other results
COc1cc2c(cc1OCCCOc1cc3c(cc1OC)C(=O)N1CCC[C@H]1C(=O)N3)N=C[C@@H]1CCCN1C2=O | 13.2 µM | 42.7 µM | 95.5 µM | 7 °C | > 100 µM | 83.2 µM | > 100 µM | 6.5 °C | 91.2 µM | 83.2 µM | 33.1 µM | –
COc1cc2c(cc1O)N=C[C@@H]1CCCN1C2=O | – | – | – | 0.7 °C | – | – | – | 0.3 °C | – | – | – | –
COc1cc2c(cc1OCCCCOc1cc3c(cc1OC)C(=O)N1CCC[C@H]1C(=O)N3)N=C[C@@H]1CCCN1C2=O | 7.24 µM | 20.4 µM | 58.9 µM | 8.5 °C | 58.9 µM | 41.7 µM | 67.6 µM | 5 °C | 55 µM | 50.1 µM | 24.4 µM | LC50 (Breast carcinoma cell): 53.7 µM; LC50 (CNS carcinoma cell): 45.7 µM; LC50 (50% lethal concentration) (Colon carcinoma cell): 57.5 µM
COc1cc2c(cc1OCCCCCOc1cc3c(cc1OC)C(=O)N1CCC[C@H]1C(=O)N3)N=C[C@@H]1CCCN1C2=O | 0.115 µM | 2.24 µM | 87.1 µM | 17 °C | 58.9 µM | – | > 100 µM | 14 °C | 51.3 µM | 44.7 µM | – | GI50 (Tumor Cell line [1]): 0.12 µM; TGI (Tumor Cell line [2]): 1.12 µM; CC50 (Ovarian carcinoma cell): 60.3 µM; CC50 (Homo sapiens): 79.4 µM; CC50 (Melanoma cell): 10 µM and 3.31 µM; CC50 (Renal cancer cell line): 44.7 µM; CC50 (Tumor Cell line [5]): 27.5 µM
COc1cc2c(cc1OCCCOc1cc3c(cc1OC)C(=O)N1CCC[C@H]1C=N3)N=C[C@@H]1CCCN1C2=O | – | – | – | – | – | – | – | 10.2 °C | – | – | – | –
